Measured values pooled from the literature.
Lines come from different studies, so protocols differ.
Dihydrofolate reductase: Dihydrofolate reductase (Bos taurus, UniProt P00376)
MAPK14: Mitogen-activated protein kinase 14 (MAPK14, Homo sapiens, UniProt Q16539)
Si: Sucrase-isomaltase, intestinal (Si, Rattus norvegicus, UniProt P23739)

CNCc1cc(-c2cc(O)ccc2OC(F)(F)F)ccc1F — IC50 (Estrogen receptor (ESR1, Homo sapiens, UniProt P03372, D538G); coactivator recruitment, TR-FRET): ~18 µM
COc1ccc(N2N=C(C(C)=O)SC2=C(C#N)C(=O)c2ccc(Nc3cnccn3)cc2)cc1 — IC50 (Dihydrofolate reductase; enzyme activity, inhibitor): 3.82 µM
Oc1ccccc1-c1n[nH]cc1-c1ccnc2ccccc12 — IC50 (MAPK14; enzyme activity, inhibitor, ADP detection): 0.73 µM
CC(C)(C)NS(=O)(=O)c1cccc(C(=O)N2CC3(CCC4(CC4)CC3)c3cc(NS(C)(=O)=O)ccc32)c1 — IC50 (Kinesin-like protein KIFC1 (KIFC1, Homo sapiens, UniProt Q9BW19); ATPase activity, inhibitor): > 100 µM
c1ccc(-c2occc2-c2ccnc3ccccc23)nc1 — IC50 (MAPK14; enzyme activity, inhibitor, ADP detection): > 30 µM
Cc1cc(O)c(-c2ccc([C@@H](C)CN(C)C)cc2)c2c1[nH]c(=O)c1sccc12 — IC50 (Cyclin-dependent kinase 14, with cyclin Y (CDK14, Homo sapiens, UniProt O94921); enzyme activity, inhibitor): > 1 µM
CC(=O)C1=NN(c2ccccc2)C(=C(C#N)C(=O)c2ccc(Nc3cnccn3)cc2)S1 — IC50 (Dihydrofolate reductase; enzyme activity, inhibitor): 1.95 µM
COc1cc(C=O)ccc1O — IC50 (Si; enzyme activity, inhibitor, absorbance): 1350 µM
N=c1sc(C(=O)c2ccc(Nc3cnccn3)cc2)nn1-c1ccccc1 — IC50 (Dihydrofolate reductase; enzyme activity, inhibitor): 6.49 µM
COc1cc(C(=O)O)ccc1O — IC50 (Si; enzyme activity, inhibitor, absorbance): 1650 µM
c1ccc(-c2n[nH]cc2-c2ccncn2)nc1 — IC50 (MAPK14; enzyme activity, inhibitor, ADP detection): 1.5 µM
CN1CCC(CNc2ccc3ncc(-c4cccc(OC(F)(F)F)c4)n3n2)CC1 — IC50 (5-hydroxytryptamine receptor 1A (HTR1A, Homo sapiens, UniProt P08908); cAMP, agonist): 7.13 µM
